From ChEMBL document CHEMBL1795210, “Synthesis and screening of (E)-1-(β-D-galactopyranosyl)-4-(aryl)but-3-ene-2-one against Mycobacterium tuberculosis” (2011)
≈ marks a conversion by molar mass, not a printed value.

System: Mycobacterium tuberculosis
Test: Antimicrobial activity against Mycobacterium tuberculosis H37Rv after 28 days by agar dilution method
Format: functional
Details: 672 h
Outline: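 Agar dilution on Middlebrook 7H11 with OADC supplement. Compound serially diluted into the agar, […]. H37Rv inoculum from fresh 7H11 slants, set to 1 mg/mL wet weight in 0.05% Tween 80 saline, diluted 10^2 to about 10^7 cfu/mL; 5 µL spotted per tube. Incubated at 37 C, read at 28 days. MIC = lowest concentration giving complete growth inhibition.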

O=C(/C=C/c1ccc(CO)o1)C[C@@H]1O[C@H](CO)[C@H](O)[C@H](O)[C@H]1O
MIC: 1.56 µg/mL (≈ 4.75 µM)

COc1ccc(-c2ccc(/C=C/C(=O)C[C@@H]3O[C@H](CO)[C@H](O)[C@H](O)[C@H]3O)o2)cc1Cl
MIC: 3.13 µg/mL (≈ 7.13 µM)

O=C(/C=C/c1ccc(-c2ccc(Cl)cc2[N+](=O)[O-])o1)C[C@@H]1O[C@H](CO)[C@H](O)[C@H](O)[C@H]1O
MIC: > 12.5 µg/mL

O=C(/C=C/c1ccc(-c2ccccc2[N+](=O)[O-])o1)C[C@@H]1O[C@H](CO)[C@H](O)[C@H](O)[C@H]1O
MIC: > 12.5 µg/mL

O=C(/C=C/c1ccc2c(c1)OCO2)C[C@@H]1O[C@H](CO)[C@H](O)[C@H](O)[C@H]1O
MIC: 1.56 µg/mL (≈ 4.43 µM)

COc1c(O)cc(/C=C/C(=O)C[C@@H]2O[C@H](CO)[C@H](O)[C@H](O)[C@H]2O)cc1[N+](=O)[O-]
MIC: 1.56 µg/mL (≈ 3.91 µM)

COc1cc(/C=C/C(=O)C[C@@H]2O[C@H](CO)[C@H](O)[C@H](O)[C@H]2O)cc(OC)c1OC
MIC: 6.25 µg/mL (≈ 15.7 µM)

COc1cc(OC)c(/C=C/C(=O)C[C@@H]2O[C@H](CO)[C@H](O)[C@H](O)[C@H]2O)c(OC)c1
MIC: 6.25 µg/mL (≈ 15.7 µM)

COc1ccc(/C=C/C(=O)C[C@@H]2O[C@H](CO)[C@H](O)[C@H](O)[C@H]2O)cc1Br
MIC: > 12.5 µg/mL

O=C(/C=C/c1ccc(C(=O)O)cc1)C[C@@H]1O[C@H](CO)[C@H](O)[C@H](O)[C@H]1O
MIC: 1.56 µg/mL (≈ 4.43 µM)

CN(C)c1ccc(/C=C/C(=O)C[C@@H]2O[C@H](CO)[C@H](O)[C@H](O)[C@H]2O)cc1
MIC: 1.56 µg/mL (≈ 4.44 µM)

O=C(/C=C/c1ccc(N(CCO)CCO)cc1)C[C@@H]1O[C@H](CO)[C@H](O)[C@H](O)[C@H]1O
MIC: 6.25 µg/mL (≈ 15.2 µM)

O=C(/C=C/c1ccc2ccccc2n1)C[C@@H]1O[C@H](CO)[C@H](O)[C@H](O)[C@H]1O
MIC: 3.13 µg/mL (≈ 8.71 µM)

O=C(/C=C/c1cnc2ccccc2c1)C[C@@H]1O[C@H](CO)[C@H](O)[C@H](O)[C@H]1O
MIC: 6.25 µg/mL (≈ 17.4 µM)

O=C(/C=C/c1ccc2cccc(O)c2n1)C[C@@H]1O[C@H](CO)[C@H](O)[C@H](O)[C@H]1O
MIC: 3.13 µg/mL (≈ 8.34 µM)

C=Cc1cccc(/C=C/C(=O)C[C@@H]2O[C@H](CO)[C@H](O)[C@H](O)[C@H]2O)c1
MIC: 3.13 µg/mL (≈ 9.36 µM)

C#Cc1ccccc1/C=C/C(=O)C[C@@H]1O[C@H](CO)[C@H](O)[C@H](O)[C@H]1O
MIC: > 12.5 µg/mL

O=C(/C=C/c1ccc(-c2ccccc2)cc1)C[C@@H]1O[C@H](CO)[C@H](O)[C@H](O)[C@H]1O
MIC: 6.25 µg/mL (≈ 16.3 µM)

O=C(/C=C/c1cc(C(F)(F)F)ccc1C(F)(F)F)C[C@@H]1O[C@H](CO)[C@H](O)[C@H](O)[C@H]1O
MIC: 12.5 µg/mL (≈ 28.1 µM)

CC[C@@H](CO)NCCN[C@@H](CC)CO [ETHAMBUTOL]
MIC: 1.56 µg/mL (≈ 7.64 µM)

NNC(=O)c1ccncc1 [ISONIAZID]
MIC: 0.05 µg/mL (≈ 0.365 µM)

CO[C@H]1/C=C/O[C@@]2(C)Oc3c(C)c(O)c4c(O)c(c(/C=N/N5CCN(C)CC5)c(O)c4c3C2=O)NC(=O)/C(C)=C\C=C\[C@H](C)[C@H](O)[C@@H](C)[C@@H](O)[C@@H](C)[C@H](OC(C)=O)[C@@H]1C [RIFAMPIN]
MIC: 0.1 µg/mL (≈ 0.122 µM)
